{"source": "paper PMC7825275", "about": "(Cancer chemotherapy and pharmacology, 2019)", "key": {"[1]": {"tested_on": "patients with advanced solid tumors", "type": "in vivo, human", "conditions": "with veliparib 100 mg BID and carboplatin AUC 6", "procedure,_shortened": "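Standard 3+3 escalation with modified Fibonacci steps. Oral veliparib was given every 12 h on days 1–7 of 21-day cycles, with IV carboplatin/paclitaxel on day 3. For the first 46 patients, cycle 1 was chemotherapy alone and DLT was scored in cycle 2; afterwards all three agents were given in cycle 1, which was the DLT cycle. Growth factors were barred in cycles 1–2. MTD was the highest dose with ≤1/6 DLTs.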"}, "[2]": {"assay": "Paclitaxel plasma pharmacokinetics", "type": "in vivo, human", "conditions": "cycle 1 (veliparib -) vs cycle 2 (veliparib +)", "procedure,_shortened": "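Patient plasma from heparinized blood drawn pre-dose and at 0.5–24 h after start of IV paclitaxel infusion, in the chemotherapy-alone lead-in cycle and in the veliparib cycle (day 3). Samples were spun at ~1,000 x g for 10 min and plasma held at −70°C or colder. Quantitation was by LC-MS/MS with [13C6]-paclitaxel internal standard. Parameters were derived non-compartmentally and paired cycles compared by 2-sided exact Wilcoxon signed rank.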"}, "[3]": {"tested_on": "patients", "conditions": "days 1-5, with veliparib 10 mg bid; cited from earlier work"}, "[4]": {"assay": "Ultrafilterable carboplatin", "type": "in vivo, human", "procedure,_shortened": "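Ultrafilterable platinum was measured by atomic absorption spectrophotometry in patient plasma. […] Plasma was spun at ~1,000 x g for 10 min and stored at −70°C or colder. Parameters were derived non-compartmentally. AUC targeting bias and precision were taken as mean prediction error and root mean squared prediction error. Cycles were compared by 2-sided exact Wilcoxon signed rank.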"}, "[5]": {"tested_on": "patients with advanced solid tumors", "assay": "Toxicity by grade", "type": "in vivo, human", "conditions": "initial cycle of carboplatin and paclitaxel without veliparib", "procedure,_shortened": "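Adverse events were tabulated descriptively as maximum grade in three groups: the chemotherapy-only lead-in cycle, the first veliparib-containing cycle, and all cycles. CBC and serum chemistry including liver function tests were drawn weekly during cycles 1–2, then at the start of every cycle. Veliparib was oral, twice daily on days 1–7; carboplatin/paclitaxel were IV every 21 days.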"}}, "data": [{"molecule": "CC(=O)O[C@H]1C(=O)[C@@]2(C)[C@H]([C@H](OC(=O)c3ccccc3)[C@]3(O)C[C@H](OC(=O)[C@H](O)[C@@H](NC(=O)c4ccccc4)c4ccccc4)C(C)=C1C3(C)C)[C@]1(OC(C)=O)CO[C@@H]1C[C@@H]2O", "note": "[paclitaxel]", "values": [{"measurement": "MTD and RP2D, paclitaxel dose", "setting": "[1]", "value": 200, "unit": "mg/m^2"}, {"measurement": "paclitaxel exposure, effect of the presence of veliparib or veliparib dose", "setting": "[2]", "value": "not impacted"}]}, {"molecule": "CC[C@@]1(O)C(=O)OCc2c1cc1n(c2=O)Cc2cc3c(CN(C)C)c(O)ccc3nc2-1", "note": "[topotecan]", "values": [{"measurement": "MTD, topotecan dose", "setting": "[3]", "value": 0.6, "unit": "mg"}]}, {"molecule": "N.N.O=C([O-])C1(C(=O)[O-])CCC1.[Pt+2]", "note": "[carboplatin]", "values": [{"measurement": "Carboplatin exposure, effect of the presence of veliparib or veliparib dose", "setting": "[4]; cycle 1 (veliparib -) vs cycle 2 (veliparib +)", "value": "not impacted"}, {"measurement": "ME as % of AUC 6 mg•min/mL", "setting": "[4]; in the absence of veliparib", "value": 31, "unit": "%"}, {"measurement": "RMSE as % of AUC 6 mg•min/mL", "setting": "[4]; in the absence of veliparib", "value": 57, "unit": "%"}, {"measurement": "ME as % of AUC 6 mg•min/mL", "setting": "[4]; in the presence of veliparib", "value": 22, "unit": "%"}, {"measurement": "RMSE as % of AUC 6 mg•min/mL", "setting": "[4]; in the presence of veliparib", "value": 45, "unit": "%"}]}, {"molecule": "carboplatin and paclitaxel", "values": [{"measurement": "neutropenia grade 3", "setting": "[5]", "value": 20, "unit": "%"}, {"measurement": "neutropenia grade 4", "setting": "[5]", "value": 24, "unit": "%"}, {"measurement": "neutropenia, % of patients", "setting": "[5]", "value": 56, "unit": "%"}]}]}
